Data reported in ChEMBL document CHEMBL4038311, “An Ursolic Acid Derived Small Molecule Triggers Cancer Cell Death through Hyperstimulation of Macropinocytosis” (J Med Chem, 2017).
Activity calls are given as the source filed them. No cut-off for these calls is given here.

Assays:
HeLa [1] = experiment: Induction of macropinocytosis-like cytosolic vacuolization in human HeLa cells at 20 uM after 24 hrs by transmission electron microscopic analysis; type: functional, cell-based
Summary of the method: (§1)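 HeLa exposed to 20 µM for 24 h, then fixed, dehydrated and resin-embedded. Ultrathin sections on copper grids stained with uranyl acetate and lead citrate, then examined by TEM.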

HeLa [2] = experiment: Anticancer activity against human HeLa cells assessed as vacuole formation at 20 uM after 24 hrs by phase contrast microscopic analysis; type: functional, cell-based
HeLa [3] = experiment: Induction of macropinocytosis in human HeLa cells assessed as colocalization of lucifer yellow and lysosomal marker LAMP1 at 20 uM after 6 to 24 hrs by confocal microscopic analysis; type: functional, cell-based; conditions: TDE = time-dependent effect
Summary of the method: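 HeLa on poly-L-lysine coverslips given 0.1% DMSO or 20 µM for indicated times, then loaded with Lucifer yellow CH. Fixed in 4% PFA 30 min, permeabilized with 0.1% Triton X-100, blocked with 5% BSA. Anti-EEA1, -LAMP1 or -Rab7 applied overnight at 4 °C, Alexa488 secondary 1 h, DAPI counterstain. Confocal imaging.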

HeLa [4] = experiment: Anticancer activity against human HeLa cells assessed as decrease in cell viability at 20 uM preincubated cells with Z-VAD-FMK for 1 hr followed by compound addition measured after 48 hrs by CCK8 assay; type: functional, cell-based
Summary of the method: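 HeLa cells pretreated 1 h with 50 µM z-VAD-FMK, then given the compound. Viability read after 48 h by CCK-8 (450 nm), with DMSO-treated wells as control.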

HeLa [5] = experiment: Induction of apoptosis in human HeLa cells assessed as increase in cleaved caspase-3 levels at 20 to 30 uM after 24 hrs by Western blot analysis; type: functional, cell-based
Summary of the method: (§2)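 HeLa given indicated concentrations. RIPA lysates, BCA-quantified, SDS-PAGE and PVDF transfer. Anti-caspase-3 or anti-PARP1 applied overnight at 4 °C after 1 h 5% milk block, secondary 2 h at RT. Infrared imaging, GAPDH as loading control.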

HT-1080 = experiment: Anticancer activity against human HT1080 cells assessed as vacuole formation at 20 uM after 24 hrs by phase contrast microscopic analysis; type: functional, cell-based
HeLa [6] = experiment: Induction of methuosis in human HeLa cells assessed as increase in vacuole formation preincubated cells with dynamin inhibitor dynasore for 1 hr followed by compound addition measured after 24 hrs by phase contrast microscopic analysis; type: functional, cell-based
Summary of the method: (§3)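 HeLa cells grown in DMEM with 10% FBS, 100 U/ml penicillin and 100 µg/ml streptomycin at 37 °C, 5% CO2 humidified air. The inhibitor was added before compound exposure. Vacuolization was judged in live cells by phase-contrast microscopy.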

HeLa [7] = experiment: Anticancer activity against human HeLa cells assessed as vacuole formation at 20 uM preincubated cells with Z-VAD-FMK for 1 hr followed by compound addition measured after 24 hrs by phase contrast microscopic analysis; type: functional, cell-based
Summary of the method: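 HeLa pretreated 1 h with or without z-VAD-FMK, then given 20 µM or DMSO. Phase-contrast images taken at 24 h.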

C2C12 = experiment: Cytotoxicity against mouse C2C12 cells assessed as vacuole formation at 20 uM after 24 hrs by phase contrast microscopic analysis relative to control; type: cell-based; conditions: c2c12, 24 h
Summary of the method: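 C2C12 or HDF cells given 20 µM or 0.1% DMSO for 24 h, then imaged live by phase-contrast microscopy.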

HeLa [8] = experiment: Induction of macropinocytosis in human HeLa cells assessed as formation of lysosomal degradative compartments at 20 uM after 24 hrs by Lysotracker red staining-based confocal microscopic analysis; type: functional, cell-based
Summary of the method: (§4)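 HeLa given 20 µM for 24 h, then labelled live with 50 nM LysoTracker Red (30 min) or 200 nM MitoTracker Red CMXRos (1 h) in medium, after Lucifer yellow loading. Imaged live by confocal microscopy.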

HeLa [9] = experiment: Induction of macropinocytosis in human HeLa cells assessed as formation of mitochondrial degradative compartments at 20 uM after 24 hrs by Mitotracker red staining-based confocal microscopic analysis; type: functional, cell-based; summary of the method: as §4
HeLa [10] = experiment: Anticancer activity against human HeLa cells assessed as cell viability after 48 hrs by CCK8 assay; type: functional, cell-based
Summary of the method: (§5)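 Seeded at 1000 cells/well in DMEM with 10% FBS at 37 °C, 5% CO2, overnight pre-incubation. Serial dilutions from a 100 mM DMSO stock gave final 0–50 µM, with 48 h exposure. CCK-8 read at 450 nm. IC50 fitted against DMSO control, given with s.d., n = 3 independent experiments.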

SK-N-MC [11] = experiment: Anticancer activity against human SK-N-MC cells assessed as cell viability after 48 hrs by CCK8 assay; type: functional, cell-based; summary of the method: as §5
HeLa [12] = experiment: Anticancer activity against human HeLa cells assessed as vacuole formation at 20 uM after 12 hrs by phase contrast microscopic analysis; type: functional, cell-based
HeLa [13] = experiment: Induction of apoptosis in human HeLa cells assessed as pyknotic chromatin formation at 20 uM after 24 hrs by transmission electron microscopic analysis; type: functional, cell-based; summary of the method: as §1
HeLa [14] = experiment: Induction of apoptosis in human HeLa cells assessed as increase in cleaved PARP1 levels at 20 to 30 uM after 24 to 48 hrs by Western blot analysis; type: functional, cell-based; summary of the method: as §2
SK-N-MC [15] = experiment: Anticancer activity against human SK-N-MC cells assessed as cell viability at 20 uM after 48 hrs by CCK8 assay relative to control; type: functional; conditions: read-out: Activity
Summary of the method: (§6)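 Cells (5000/well, pre-incubated overnight) exposed to 20 µM for 48 h. CCK-8 absorbance read at 450 nm. Viability given as percent of vehicle (DMSO) control, mean ± SD. Six parallel wells per condition, at least three independent repeats.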

MCF7 [16] = experiment: Anticancer activity against human MCF7 cells assessed as cell viability after 48 hrs by CCK8 assay; type: functional, cell-based; conditions: MCF7, 48 h; summary of the method: as §5
HeLa [17] = experiment: Induction of methuosis in human HeLa cells assessed as increase in vacuole formation preincubated cells with actin inhibitor cytochalasin D for 1 hr followed by compound addition measured after 24 hrs by phase contrast microscopic analysis; type: functional, cell-based; summary of the method: as §3
HeLa [18] = experiment: Anticancer activity against human HeLa cells assessed as cell viability at 20 uM after 24 to 72 hrs by CCK8 assay relative to control; type: functional; conditions: read-out: Activity
Summary of the method: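 HeLa cells seeded at 5000/well and pre-incubated overnight, then exposed to 20 µM. CCK-8 absorbance at 450 nm read at 24, 48 and 72 h, relative to DMSO-treated control. Six wells per condition, experiments repeated at least three times.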

HeLa [19] = experiment: Induction of autophagy in human HeLa cells assessed as cytosolic autophagosomes formation at 20 uM after 24 hrs by transmission electron microscopic analysis; type: functional, cell-based; summary of the method: as §1
HeLa [20] = experiment: Induction of methuosis in human HeLa cells assessed as decrease in cell viability preincubated cells with actin inhibitor cytochalasin D for 1 hr followed by compound addition measured after 48 hrs by CCK8 assay; type: functional, cell-based
MCF7 [21] = experiment: Anticancer activity against human MCF7 cells assessed as cell viability at 20 uM after 48 hrs by CCK8 assay relative to control; type: functional; conditions: MCF7, 48 h, read-out: Activity; summary of the method: as §6
HeLa [22] = experiment: Induction of methuosis in human HeLa cells assessed as decrease in cell viability preincubated cells with vacuolar-type H+-ATPase inhibitor Baf-A1 for 1 hr followed by compound addition measured after 48 hrs by CCK8 assay; type: functional, cell-based
Summary of the method: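 HeLa incubated 1 h with 100 nM Baf-A1 before compound addition. Viability measured by CCK-8 at 450 nm against DMSO control.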

C[C@H]1[C@H](C)CC[C@]2(C(=O)O)CC[C@]3(C)C(=CC[C@@H]4[C@@]5(C)Cc6cnn(-c7ccc(C#N)cc7)c6C(C)(C)[C@@H]5CC[C@]43C)[C@H]12
Activity (HeLa [1]): Active | Activity (HeLa [2]): Active | Activity (HeLa [3]): Tde | Activity (HeLa [4]): Active | Activity (HeLa [5]): Active | Activity (HT-1080): Active | Activity (HeLa [6]): inactive | Activity (HeLa [7]): Active | Activity (C2C12): Toxic | Activity (HeLa [8]): Active | Activity (HeLa [9]): Active | IC50 (HeLa [10]): 15.1 µM | IC50 (SK-N-MC [11]): 17.1 µM | Activity (HeLa [12]): Active | Activity (HeLa [13]): inactive | Activity (HeLa [14]): Active | viability at 20 µM (SK-N-MC [15]): 28.6% | IC50 (MCF7 [16]): 17.6 µM | Activity (HeLa [17]): inactive | viability at 20 µM (HeLa [18]): 74.2% | Activity (HeLa [19]): inactive | Activity (HeLa [20]): inactive | viability at 20 µM (MCF7 [21]): 25.2% | Activity (HeLa [22]): inactive
